Measured values taken from ChEMBL document CHEMBL1125597, “Potent inhibitory effect of a series of modified cyclodextrin sulfates (mCDS) on the replication of HIV-1 in vitro” (J Med Chem, 1991).

What was measured:
MOLT-4 [1] = test: Suppressive effect on giant-cell formation against HIV-2GH-1 in MOLT-4 cells; type: functional, Homo sapiens
Method in brief: (§1)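 Uninfected MOLT-4 mixed 1:1 with persistently infected MOLT-4 (HIV-1 LAV-1 or HIV-2 GH-1 carriers), 5×10^5 cells/mL total, cultured 24 h with compound. Viable cells counted by trypan blue exclusion; fusion index = 1 − cells in test well/cells in uninfected MOLT-4 control. Median of 2 or 3 experiments.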

MOLT-4 [2] = test: Suppressive effect on giant-cell formation against HIV-1LAV-1 in MOLT-4 cells; type: functional, Homo sapiens; method in brief: as §1
MT4 [3] = test: Compound was evaluated for the minimum concentration for appearance of MT-4 cell toxicity; type: functional, Homo sapiens
Method in brief: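 MT-4 cells incubated 5 days with test compound (12 doses, 0.49–1000 µg/mL); lowest concentration at which toxicity appears, viable cells by trypan blue staining in mock-infected cultures. Median of 2 or 3 experiments.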

MT4 [4] = test: The minimum concentration for complete inhibition (IC100) of HIV-1 strain KK-1AIDS from human induced CPE in MT-4 cells.; type: functional
Method in brief: (§2)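 MT-4 cells infected 1 h with HIV-1 (LAV-1 or patient isolate KK-1 AIDS) at 0.001 TCID50 per cell, unbound virus washed off. Cultured 5 days with compound (12 doses, 0.49–1000 µg/mL); viable cells in infected and mock cultures by trypan blue. Minimum concentration fully preventing CPE; median of 2 or 3 experiments.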

MT4 [5] = test: The minimum concentration for complete inhibition (IC100) of HIV-1 strain LAV-1 from human induced CPE in MT-4 cells.; type: functional; method in brief: as §2
MT4 [6] = test: Compound was evaluated for the anticoagulant activity; type: functional, Homo sapiens
Method in brief: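 Zucker activated partial thromboplastin time (APTT) method; value is the concentration (µg/mL) giving 2-fold APTT. Median of 2 or 3 experiments.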

Row | Structure (SMILES) | Supressive effect (MOLT-4 [1]) [µg/mL] | Supressive effect (MOLT-4 [2]) [µg/mL] | Cytotoxicity (MT4 [3]) [µg/mL] | IC100 (MT4 [4]) [µg/mL] | IC100 (MT4 [5]) [µg/mL] | APTT (MT4 [6]) [µg/mL]
1 | COc1ccc(NCC2O[C@@H]3O[C@@H]4C(CNc5ccc(OC)cc5)O[C@@H](O[C@@H]5C(CNc6ccc(OC)cc6)O[C@H](O[C@@H]6C(CNc7ccc(OC)cc7)O[C@H](O[C@@H]7C(CNc8ccc(OC)cc8)O[C@H](O[C@@H]8C(CNc9ccc(OC)cc9)O[C@H](O[C@@H]9C(CNc%10ccc(OC)cc%10)O[C@H](O[C@H]2C(O)C3OS(=O)(=O)[O-])C(OS(=O)(=O)[O-])C9OS(=O)(=O)[O-])C(OS(=O)(=O)[O-])C8OS(=O)(=O)[O-])C(OS(=O)(=O)[O-])C7O)C(OS(=O)(=O)[O-])C6OS(=O)(=O)[O-])C(OS(=O)(=O)[O-])C5OS(=O)(=O)[O-])C(OS(=O)(=O)[O-])C4OS(=O)(=O)[O-])cc1.[Na+].[Na+].[Na+].[Na+].[Na+].[Na+].[Na+].[Na+].[Na+].[Na+].[Na+].[Na+] (stereo partly specified) | 40.2 | 5.5 | >1000 | 31.2 | 0.98 | 4.3
2 | O=[PH](O)OCC1O[C@H]2O[C@@H]3C(CO[PH](=O)O)O[C@H](O[C@@H]4C(CO[PH](=O)O)O[C@H](O[C@@H]5C(CO[PH](=O)O)O[C@H](O[C@@H]6C(CO[PH](=O)O)O[C@H](O[C@@H]7C(CO[PH](=O)O)O[C@H](O[C@@H]8C(CO[PH](=O)O)O[C@H](O[C@H]1C(O)C2O)C(O)C8Cl)C(O)C7Cl)C(O)C6O[PH](=O)O)C(O)C5Cl)C(O)C4Cl)C(O)C3Cl (stereo partly specified) [CYCLODEXTRIN PHOSPHATE] |  |  | >1000 | 40 | 31.2 | 47.2
3 | O=S(=O)([O-])OCC1O[C@@H]2O[C@@H]3C(COS(=O)(=O)[O-])O[C@H](O[C@@H]4C(COS(=O)(=O)[O-])O[C@@H](O[C@@H]5C(COS(=O)(=O)[O-])O[C@H](O[C@@H]6C(COS(=O)(=O)[O-])O[C@H](O[C@@H]7C(COS(=O)(=O)[O-])O[C@H](O[C@@H]8C(COS(=O)(=O)[O-])O[C@H](O[C@H]1C(O)C2OS(=O)(=O)[O-])C(OS(=O)(=O)[O-])C8O)C(OS(=O)(=O)[O-])C7O)C(OS(=O)(=O)[O-])C6O)C(OS(=O)(=O)[O-])C5O)C(OS(=O)(=O)[O-])C4O)C(OS(=O)(=O)[O-])C3O.[K+].[K+].[K+].[K+].[K+].[K+].[K+].[K+].[K+].[K+].[K+].[K+].[K+].[K+] (stereo partly specified) [CYCLODEXTRIN SULFATE (CDS)] | 519 | 60 | >1000 | 125 | 31.2 | 2.83
